Experiments:
[1] = target: A128T mutant HIV-1 IN (Human immunodeficiency virus type 1 group M subtype B, UniProt P12497, A1275T); test: HTRF-based aberrant IN multimerization assay, A128T mutant IN; type: biochemical
[2] = target: HIV-1 IN (WT) (Human immunodeficiency virus type 1 group M subtype B, UniProt P12497); test: biochemical
[3] = target: HIV-1 integrase (IN) (Human immunodeficiency virus type 1 group M subtype B, UniProt P12497); test: HTRF-based LEDGF/p75-dependent integration assay; type: biochemical; conditions: for activity in the LEDGF/p75-dependent integration assay: at concentrations up to 100 μM
How it was run: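 Homogeneous time-resolved fluorescence read-out of integration in the presence of LEDGF/p75. Reactions run in neutral buffer, so carboxylic acid test compounds are present as the carboxylate anion. The format is said to detect integrase inhibitors acting by different mechanisms.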

Row | SMILES | IC50 [1] [µM] | IC50 [2] [µM] | IC50 [3] [µM] | activity in the LEDGF/p75-dependent integration assay [3]
1 | Cn1c(C(OC(C)(C)C)C(=O)O)c(-c2ccc3c(c2)CCCO3)c2ccccc21 (stereo not drawn) [Compound 5c] | 16 ± 1.4 | 16.1 ± 2 |  | 
2 | Cn1c(CC(OC(C)(C)C)C(=O)O)c(-c2ccccc2)c2ccccc21 (stereo not drawn) [Compound 10] |  |  | > 100 | failed to show any activity
3 | COc1ccc(-n2c(C(OC(C)(C)C)C(=O)O)c(C)c3ccccc32)cc1 (stereo not drawn) [Compound 15] |  |  | > 100 | failed to show any activity

From publication PMC5018460 (Bioorganic & medicinal chemistry letters, 2016)
